Reference: ChEMBL document CHEMBL1944618, “Synthesis and antifungal activity of a new series of 2-(1H-imidazol-1-yl)-1-phenylethanol derivatives” (Eur J Med Chem, 2012)
≈ marks a conversion by molar mass, not a printed value.

Columns and labels:
Candida albicans [1] = experiment: Antifungal activity against Candida albicans ATCC 24433 after 48 hrs by M27-A3 CLSI method; format: functional
Method in brief: (§1)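 Broth microdilution in RPMI 1640, two-fold serial dilutions, final test range 0.125–64 µg mL-1 (fluconazole reference 0.0078–128 µg mL-1). Inoculum 1.0×10^3–1.5×10^3 cells mL-1 from yeasts grown 24 h at 35 °C on Sabouraud dextrose agar. Incubation 35 °C, read at 48 h. MIC = lowest concentration giving >50% turbidity decrease versus growth control. Run three times in triplicate. C. parapsilosis ATCC22019 served as QC.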

Candida tropicalis [2] = experiment: Antifungal activity against Candida tropicalis PMC 0910 after 48 hrs by M27-A3 CLSI method; format: functional; conditions: PMC 0910, 48 h; method in brief: as §1
Candida albicans [3] = experiment: Antifungal activity against Candida albicans ATCC 10231 after 48 hrs by M27-A3 CLSI method; format: functional; conditions: ATCC 10231, 48 h; method in brief: as §1
Candida tropicalis [4] = experiment: Antifungal activity against Candida tropicalis DSM 11953 after 48 hrs by M27-A3 CLSI method; format: functional; conditions: DSM 11953, 48 h; method in brief: as §1
Pichia kudriavzevii [5] = experiment: Antifungal activity against Candida krusei DSM 6128 after 48 hrs by M27-A3 CLSI method; format: functional; conditions: DSM 6128, 48 h; method in brief: as §1
Candida albicans [6] = experiment: Antifungal activity against Candida albicans ATCC 76615 after 48 hrs by M27-A3 CLSI method; format: functional; conditions: ATCC 76615, 48 h; method in brief: as §1
Candida albicans [7] = experiment: Antifungal activity against Candida albicans ATCC 3153 after 48 hrs by M27-A3 CLSI method; format: functional; conditions: ATCC 3153, 48 h; method in brief: as §1
Nakaseomyces glabratus [8] = experiment: Antifungal activity against Candida glabrata PMC 0805 after 48 hrs by M27-A3 CLSI method; format: functional; conditions: PMC 0805, 48 h; method in brief: as §1
Candida = experiment: Antifungal activity against Candida sp. after 48 hrs by M27-A3 CLSI method; format: functional; method in brief: as §1
Candida parapsilosis [9] = experiment: Antifungal activity against Candida parapsilosis DSM 11224 after 48 hrs by M27-A3 CLSI method; format: functional; method in brief: as §1
Candida albicans [10] = experiment: Antifungal activity against Candida albicans after 48 hrs by M27-A3 CLSI method; format: functional; method in brief: as §1
Pichia kudriavzevii [11] = experiment: Antifungal activity against Candida krusei PMC 0613 after 48 hrs by M27-A3 CLSI method; format: functional; method in brief: as §1
Candida parapsilosis [12] = experiment: Antifungal activity against Candida parapsilosis ATCC 22019 after 48 hrs by M27-A3 CLSI method; format: functional; conditions: Lodderomyces parapsilosis, ATCC 22019, 48 h; method in brief: as §1
Candida tropicalis [13] = experiment: Antifungal activity against Candida tropicalis DSM11953 after 48 hrs by M27-A3 CLSI method
Candida tropicalis [14] = experiment: Antifungal activity against Candida tropicalis after 48 hrs by M27-A3 CLSI method; format: functional; method in brief: as §1
Candida parapsilosis [15] = experiment: Antifungal activity against Candida parapsilosis after 48 hrs by M27-A3 CLSI method; format: functional; conditions: Lodderomyces parapsilosis; method in brief: as §1
Nakaseomyces glabratus [16] = experiment: Antifungal activity against Candida glabrata after 48 hrs by M27-A3 CLSI method; format: functional; method in brief: as §1
Pichia kudriavzevii [17] = experiment: Antifungal activity against Candida krusei after 48 hrs by M27-A3 CLSI method; format: functional; method in brief: as §1
[18] = Candida albicans, ATCC 24433, 48 h, read-out: MIC
[19] = Lodderomyces parapsilosis, DSM 11224, 48 h, read-out: MIC
[20] = Pichia kudriavzevii, PMC 0613, 48 h, read-out: MIC

Row | SMILES | MIC (Candida albicans [1]; [18]) [µg/mL] | MIC (Candida tropicalis [2]) [µg/mL] | MIC (Candida albicans [3]) [µg/mL] | MIC (Candida tropicalis [4]) [µg/mL] | MIC (Pichia kudriavzevii [5]) [µg/mL] | MIC (Candida albicans [6]) [µg/mL] | MIC (Candida albicans [7]) [µg/mL] | MIC (Nakaseomyces glabratus [8]) [µg/mL] | MIC (Candida) [µg/mL] | MIC50 (Candida) [µg/mL] | MIC90 (Candida) [µg/mL] | MIC (Candida parapsilosis [9]; [19]) [µg/mL] | MIC (Candida albicans [10]) [µg/mL] | MIC50 (Candida albicans [10]) [µg/mL] | MIC90 (Candida albicans [10]) [µg/mL] | MIC (Pichia kudriavzevii [11]; [20]) [µg/mL] | MIC (Candida parapsilosis [12]) [µg/mL] | further results
1 | OC(Cn1ccnc1)c1ccc(F)cc1 (racemic) | > 64 | 16 (≈ 77.6 µM) | > 64 | > 64 | > 64 | > 64 | 32 (≈ 155 µM) | 16 (≈ 77.6 µM) | 104 (≈ 504 µM) | 128 (≈ 621 µM) | 128 (≈ 621 µM) | > 64 | 101 (≈ 491 µM) | 128 (≈ 621 µM) | 128 (≈ 621 µM) | 64 (≈ 310 µM) | > 64 | –
2 | O=C(Nc1cc(Cl)nc(Cl)c1)OC(Cn1ccnc1)c1ccc(Cl)cc1 (racemic) | > 64 | > 64 | > 64 | > 64 | > 64 | > 64 | > 64 | > 64 | 121 (≈ 294 µM) | 128 (≈ 311 µM) | 128 (≈ 311 µM) | > 64 | 119 (≈ 289 µM) | 128 (≈ 311 µM) | 128 (≈ 311 µM) | > 64 | > 64 | –
3 | Cl.O=C(OC(Cn1ccnc1)c1ccc(F)cc1)c1cccc(C(F)(F)F)c1 (racemic; 4b) | 8 | 1 | 8 | 32 | 64 | ≥ 64 | 8 | 32 | 22.6 | 16 | 32 | 8 | 34.3 | 8 | 64 | 16 | 32 | –
4 | O=C(OC(Cn1ccnc1)c1ccccc1)c1cccc(C(F)(F)F)c1 (racemic) | ≥ 64 | 32 (≈ 88.8 µM) | 32 (≈ 88.8 µM) | > 64 | > 64 | ≥ 64 | ≥ 64 | > 64 | 85 (≈ 236 µM) | 64 (≈ 178 µM) | 128 (≈ 355 µM) | 8 (≈ 22.2 µM) | 91.4 (≈ 254 µM) | 64 (≈ 178 µM) | 128 (≈ 355 µM) | 64 (≈ 178 µM) | 64 (≈ 178 µM) | –
5 | O=C(OC(Cn1ccnc1)c1ccccc1)c1ccc(-c2ccccc2)cc1 (single isomer, unassigned; (+)) | – | – | – | – | – | – | – | – | – | – | – | – | – | – | – | – | – | MIC (Candida albicans [1]): 33.7 µg/mL (≈ 91.5 µM); MIC (Candida tropicalis [13]): 26.67 µg/mL (≈ 72.4 µM); MIC (Candida parapsilosis [9]): 26.67 µg/mL (≈ 72.4 µM); MIC (Pichia kudriavzevii [11]): 21.33 µg/mL (≈ 57.9 µM)
6 | O=C(OC(Cn1ccnc1)c1ccc(C(F)(F)F)cc1)c1cccc(C(F)(F)F)c1 (racemic) | ≥ 64 | 32 (≈ 74.7 µM) | 64 (≈ 149 µM) | > 64 | > 64 | ≥ 64 | ≥ 64 | > 64 | 100 (≈ 233 µM) | 128 (≈ 299 µM) | 128 (≈ 299 µM) | > 64 | 91.4 (≈ 213 µM) | 64 (≈ 149 µM) | 128 (≈ 299 µM) | 64 (≈ 149 µM) | 64 (≈ 149 µM) | –
7 | O=C(OC(Cn1ccnc1)c1ccc(F)cc1)c1cccc(C(F)(F)F)c1 (racemic; 3b) | 16 (≈ 42.3 µM) | > 64 | 8 (≈ 21.1 µM) | 4 (≈ 10.6 µM) | > 64 | > 64 | 2 (≈ 5.29 µM) | > 64 | 52.9 (≈ 140 µM) | 8 (≈ 21.1 µM) | 128 (≈ 338 µM) | 4 (≈ 10.6 µM) | 27.7 (≈ 73.2 µM) | 8 (≈ 21.1 µM) | 16 (≈ 42.3 µM) | 8 (≈ 21.1 µM) | > 8 | –
8 | OC(Cn1cncn1)(Cn1cncn1)c1ccc(F)cc1F [FLUCONAZOLE] | 1 (≈ 3.27 µM) | 2.5 (≈ 8.16 µM) | 2 (≈ 6.53 µM) | 1 (≈ 3.27 µM) | 16 (≈ 52.2 µM) | 0.25 (≈ 0.816 µM) | 16 (≈ 52.2 µM) | 0.5 (≈ 1.63 µM) | 7.9 (≈ 25.8 µM) | 2 (≈ 6.53 µM) | 16 (≈ 52.2 µM) | 1 (≈ 3.27 µM) | 4.9 (≈ 16 µM) | 1 (≈ 3.27 µM) | 16 (≈ 52.2 µM) | 12 (≈ 39.2 µM) | 2 (≈ 6.53 µM) | MIC (Candida tropicalis [14]): 3.25 µg/mL (≈ 10.6 µM); MIC (Candida parapsilosis [15]): 1.6 µg/mL (≈ 5.22 µM); MIC (Nakaseomyces glabratus [16]): 0.87 µg/mL (≈ 2.84 µM); MIC (Pichia kudriavzevii [17]): 26 µg/mL (≈ 84.9 µM)
9 | O=C(COc1ccccc1)OC(Cn1ccnc1)c1ccc(F)cc1 (racemic) | 16 (≈ 47 µM) | 1 (≈ 2.94 µM) | 8 (≈ 23.5 µM) | > 64 | > 64 | > 64 | ≥ 64 | 16 (≈ 47 µM) | 61.1 (≈ 180 µM) | 4 (≈ 11.8 µM) | 128 (≈ 376 µM) | 4 (≈ 11.8 µM) | 76.6 (≈ 225 µM) | 64 (≈ 188 µM) | 128 (≈ 376 µM) | 16 (≈ 47 µM) | > 64 | –
